# Bioassay records (PubChem BioAssay)
# An excerpt weighted towards active compounds, which were near 2.1% of everything screened.
# Hsp70 act – switches on Hsp70 transcription | 200,000 tested, 0.04% active | HeLa Hsp70 promoter luciferase reporter, luminescence; scaled: vehicle 0, proteasome-inhibitor control 100% | AID 1203 | activation, % at 10 µM;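 active = activation above the mean across all tested compounds plus 3 SD, cutoff set per campaign, cut at about 5.5% in these data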;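 also: 100% = MG132 at 30 µM as the positive control and 0% = DMSO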
# Dynein cargo inh – dynein cargo transport inhibition. 220,000 tested, 0.47% active. 3617.4 mouse cells, GR-EGFP nuclear translocation imaging; test concentration mostly 20 µM; stimulated with dexamethasone, 1 µM; active compounds read low. z-score, hits read low;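 active = plate z-score of nuclear minus cytoplasmic receptor signal below a set negative limit, without overly bright fluorescence or cell loss, cut at about -3.5 in these data, passing the limit was not always enough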;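 also: z-score of nuclear minus cytoplasmic ring GR-EGFP intensity difference per well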
#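 Buffer or medium: tet-free, stripped-serum medium; reagent: dexamethasone at 1.0 µM final, 30 min; incubation: 48 h induction, 1 h compound, 30 min dex at 37 °C; measured by: formaldehyde fixation, Hoechst nuclear stain, 10x automated fluorescence imaging; read-out: nuclear-to-cytoplasmic GR-EGFP distribution per well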
# Autophagy mod – modulators of autophagy. MEF GFP-LC3 puncta imaging; test concentration mostly 10 µM. calls only at 10 µM (by protocol). 190,000 tested, 0.98% active. AID 463193;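 active = percentage of spot-positive cells more than 3 SD above its plate mean, without a fluorescence outlier flag or 80% toxicity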;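 also: spot-positive cell cutoff set from DMSO-treated cells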
# bCat nuc transl – modulators of beta-catenin nuclear translocation | 190,000 tested, 0.3% active | nuclear translocation activity, % at 5 µM | HeLa beta-catenin nuclear translocation, immunofluorescence imaging | AID 1665;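 active = nuclear translocation activity above 50% at 5 µM, with a well cell count of 50 or more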;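 also: per-cell ratio of nuclear to cytoplasmic median beta-catenin stain intensity; plate controls were DMSO negative control for no effect and GSK-3 inhibitor IX positive control for full effect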
#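 Test system: human HeLa cell line; Doses: 5 µM primary, 0.02–20 µM confirmation; Incubation: 24 h compound exposure, 37°C; Detection: beta-catenin immunofluorescence imaging with DAPI; Read-out: beta-catenin nuclear/cytoplasmic ratio, % activation.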
# MT stabilize HCS – stabilizes microtubules in HeLa cells. HeLa tubulin immunostaining HCS, 24 h; share of cells brighter than vehicle mean+2SD. % tubulin-high responders, % at 10 µM. 200,000 tested, 0.83% active. AID 2205;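 active = plate Z-score above 3 for both tubulin-high and condensed-nucleus cell shares, with cell loss under 80%, at 10 µM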;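 also: anti alpha tubulin signal scored within the nucleus-defined area of each cell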
# * hit, by the source's call; i = inactive; . = not tested or not shown; + = active, no number.
SMILES,Hsp70 act,Dynein cargo inh,Autophagy mod,bCat nuc transl,MT stabilize HCS
CCN(CC(=O)Nc1ccc(C(C)=O)cc1)CC(=O)Nc1ccccc1C(F)(F)F,-0.1,0.695,i,0.0,2.2
C=CCn1cnc2c(c1=O)c1nc3ccccc3nc1n2/N=C/c1cc(OC)c(OC)c(OC)c1,-0.1,2.77,+,-7.0,8.5
CCN(CC(=O)Nc1ccccc1-c1ccccc1)Cc1nc2ccccc2c(=O)[nH]1,0.0,-0.327,i,19.7,24.9*
CC(C)(C)c1ccc(C(=O)CC(=O)c2cc(Cl)ccc2O)cc1,0.0,-0.433,i,0.6,1.0
O=c1[nH]c(-c2ccccc2F)nc2c1sc(=S)n2Cc1ccccc1,-0.2,-0.0612,+,-4.6,6.9
COc1ccccc1/C=C/C1(C(=O)NC2CCCC2)CC(=O)N1c1ccc(F)cc1 (stereo not drawn),0.0,-0.276,i,-0.1,19.5*
Cc1ccc(/C=N/NC(=O)c2csc3c2CCCC3)cc1,-0.1,0.139,+,43.1,20.2*
Cn1c(=O)[nH]c(=O)c2c1nc(NC1CCCCC1)n2CCO,.,0.892,.,-2.4,.
COCCCN=C1NN=C(c2cc(C)n(Cc3ccco3)c2C)CS1,-0.1,1.3,i,.,14.4*
O=[N+]([O-])c1ccc(O)c2ncccc12,-0.3,-0.492,i,.,4.5
O=C(NC1CCCCC1)c1cc([N+](=O)[O-])ccc1N1CCCCC1,-0.2,0.359,i,-1.9,4.2
CCOc1cc(N2CCOCC2)c(OCC)cc1NC(C)C(=O)N1CCC(C)CC1 (stereo not drawn),-0.4,2.09,i,0.1,9.1
CCCc1nc([N+](=O)[O-])c(S(=O)(=O)c2ccccc2)n1CC(C)C,-0.3,1.34,i,2.0,2.0
COc1ccc(Nc2nc(-c3sc(N)nc3C)cs2)cc1,-0.1,-0.132,i,2.0,1.2
O=C1Nc2ccc3sc4ccccc4c3c2C1=O,.,-0.532,.,-1.0,.
CC(=O)c1ccc(N2CCN(C(=O)c3ccc4c(Cl)c5c(nc4c3)CCCC5)CC2)cc1,0.0,-3.6*,i,-1.7,4.9
O=C(Nc1nncs1)c1cccnc1Cl,-0.1,1.59,i,-4.0,1.9
COc1ccc(CSCC(=O)N/N=C/c2ccccc2O)cc1,-0.4,1.93,+,0.1,2.8
O=C(O)c1ccc(N2CCCCC2)cc1,0.1,-0.05,i,.,3.9
CCc1ccc(C(=O)/C=C/c2ccc([N+](=O)[O-])o2)cc1,-0.3,-1.48,+,.,0.3
CC1(C(=O)OCc2cc(=O)n3cc(Br)ccc3n2)CC1(Cl)Cl (stereo not drawn),0.3,0.0975,i,-2.7,2.0
COc1ccc(NC(=O)CCC(=O)c2cccs2)cc1S(=O)(=O)Nc1ccc(Cl)cc1,0.1,-0.466,i,20.1,17.4*
CCn1c2ccccc2c2cc(/C=N/NC(=O)c3cccc(C)c3)ccc21,0.0,1.12,i,1.4,29.6*
O=C(NCC(c1cccs1)N1CCOCC1)c1ccc(Cl)s1 (stereo not drawn),0.1,0.571,i,.,54.0*
CCN1C(=O)CC(C(=O)OC)=C1C,-0.1,-0.508,i,-1.3,5.4
SMILES,Hsp70 act,Dynein cargo inh,Autophagy mod,bCat nuc transl,MT stabilize HCS
O=C(CSCC(=O)N1CCCCC1)Nc1nc(-c2ccccc2)c(-c2ccccc2)s1,-0.1,-0.95,i,9.7,2.0
O=C(NC1CCN(Cc2ccccc2)CC1)c1ccc(S(=O)(=O)NCc2ccco2)cc1,-0.3,1.64,+,2.5,3.0
COc1ccc(C(=O)c2cc([N+](=O)[O-])ccc2N2CCCC2)cc1,-0.4,0.0886,i,-4.4,19.8*
NCC12CC3CC(C1)CC(c1ccc(Cl)cc1)(C3)C2,-0.2,3.38,i,11.9,4.4
CC(CCc1ccccc1)NC(=O)CSc1cccc[n+]1[O-] (stereo not drawn),-0.3,0.722,i,-3.2,3.5
COc1ccc(-c2[nH]c(-c3ccc(C)cc3)nc2SCC(=O)Nc2nccs2)cc1,-0.3,-0.0798,i,0.5,3.8
Cc1cc(C)c(S(=O)(=O)NC(C)C)c(C)c1-n1cnnn1,-0.2,0.715,i,-2.1,2.9
CCOc1ccc(C(=O)NCc2ccccn2)cc1,-0.3,0.106,i,0.9,2.6
N=c1c2c(-c3ccccc3)c(-c3ccccc3)n(Cc3ccco3)c2ncn1CCCN1CCOCC1,-0.1,-0.639,i,6.9,44.1
O=S(=O)(c1cccs1)N1CCC(CO)(Cc2ccc(Cl)cc2)CC1,0.4,0.336,i,-1.7,1.2
O=C(N/N=C/c1c[nH]c2ccccc12)c1cc(-c2cccc3ccccc23)n[nH]1,0.2,1.38,i,41.7,26.6*
COc1cc2c3nnc(-c4ccc(F)cc4)c-3cn(Cc3ccccc3F)c2cc1OC,0.1,0.228,+,0.5,3.2
COc1ccc(OC)c(C2C3CN(C(C)C)CC=C3C(C#N)=C(N)C2(C#N)C#N)c1 (stereo not drawn),-0.1,-2.27,+,5.7,3.1
Cc1ccc(CNC(=O)CSCc2ccccc2)cc1,-0.5,-0.677,+,1.2,3.0
CCN(CC(=O)Nc1ccccc1SC)Cc1nc2ccccc2c(=O)[nH]1,.,-1.1,.,2.1,.
COc1ccccc1Nc1cc(N2CCOCC2)c2nonc2c1[N+](=O)[O-],0.0,-0.452,i,-1.1,16.4*
Cc1ccc(-c2nc(CN(C)C3CCOC3)c(C)o2)s1 (stereo not drawn),0.1,-0.631,i,0.8,3.5
CCOC(=O)c1nc2sc3c(c2c(=O)n1C(C)C(=O)OCC)CCCC3 (stereo not drawn),-0.1,-1.06,i,-5.6,1.1
N#CC1=C(N)Oc2c(ccc3ccccc23)C1c1cccs1 (stereo not drawn),-0.2,-1.19,+,130.8*,20.0*
CCN(CC)c1ccc(CNc2nc3ccccc3n2C(C)C)cc1,.,-0.308,.,0.6,.
Cc1cccc(-n2c(N)c(-c3nc4ccccc4n3C)c3nc4ccccc4nc32)c1,-0.2,0.173,+,-0.6,i
COc1ccccc1Nc1nnc(SCC2CCCCO2)s1 (stereo not drawn),-0.5,0.937,i,0.0,18.5*
C#C[C@]1(O)CC[C@H]2[C@@H]3CCc4cc(OC)ccc4[C@H]3CC[C@@]21C,-0.2,0.856,+,1.4,5.4
Cc1ccc(-c2cc(C(=O)N/N=C/c3c[nH]c4ccccc34)[nH]n2)cc1,0.1,1.04,i,12.3,17.1*
COc1ccc(OCC(=O)Nc2ccccc2-c2ccccc2)cc1,0.5,1.66,i,1.0,33.5*
CCc1nnc2n1N=C(c1ccc(-c3cc(Cl)ccc3Cl)o1)CS2,-0.2,0.00851,+,-0.4,7.7
CCOc1cc(/C=N/NC(=O)c2cccnc2)ccc1OC(=O)c1ccco1,-0.1,-0.000159,i,-0.5,2.5
